Converted amounts (≈) assume the structure as drawn.
Experiments:
Enterococcus faecium = assay: Antibacterial activity against vancomycin-resistant Enterococcus faecium ATCC 700221 assessed as inhibition of bacterial growth by Mueller-Hinton broth based assay; format: functional
Enterococcus faecalis = assay: Antibacterial activity against vancomycin-resistant Enterococcus faecalis ATCC 51299 assessed as inhibition of bacterial growth by Mueller-Hinton broth based assay; format: functional
[1] = Cytotoxicity against HEK293 cells assessed as inhibition of cell growth incubated for 48 hrs by Cell-Titer Glo reagent based analysis; format: toxicity; conditions: human
Method in brief: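 HEK293 cells seeded at 7500 cells/well in DMEM with 10% FBS, 2 mM glutamine and pen/strep, and left 18 h at 37 °C under 5% CO2. Compound then added at 1% final DMSO and incubated 48 h. Viability read by CellTiter-Glo luminescence and normalized to DMSO-only wells. Curves fitted by 4PL constrained to 0–1.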

[2] = Hemolytic activity in human RBC incubated for 1 hr by absorbance based analysis; format: toxicity, cell-based, Erythrocyte; conditions: red blood cells (erythrocytes)
Method in brief: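 Human K2-EDTA blood RBCs washed twice in 150 mM NaCl, resuspended in PBS pH 7.4, then diluted 1:50. Incubated with compound at 1% final DMSO for 1 h at 37 °C and pelleted at 500g for 5 min. Supernatant absorbance read at 540 nm. Controls were DMSO-only and a Triton X-100 dilution series (20% to 0.02%).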

Staphylococcus aureus = assay: Antibacterial activity against Staphylococcus aureus ATCC 33591 assessed as reduction in bacterial growth by Mueller-Hinton broth based assay; format: functional
Method in brief: (§1)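 Broth MIC by standard procedure in Mueller-Hinton broth, for both B. subtilis 168 and S. aureus ATCC 33591.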

[3] = tested on: Mycolicibacterium smegmatis; assay: Antimycobacterial activity against Mycobacterium smegmatis MC2 155 assessed as inhibition of bacterial growth measured after 2 days by resazurin dye based analysis; format: functional; conditions: MC2 155, 48 h, time 2 day
Method in brief: (§2)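 Strains grown in 7H9 broth with 0.2% glycerol, 10% OADC and 0.05% Tween-80. Inoculum was about 5 × 10^5 CFU/mL, checked by plating on 7H10/OADC agar to be 3–8 × 10^5. Read at 2 days for M. smegmatis and 7 days for M. tuberculosis H37Ra, M. bovis and M. avium. Resazurin 30 μg/mL was then added for one further day. Values are averages of at least two experiments.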

[4] = tested on: Mycolicibacterium fortuitum; assay: Antimycobacterial activity against Mycobacterium fortuitum ATCC 6891 assessed as inhibition of bacterial growth measured after 2 days by resazurin dye based analysis; format: functional; conditions: ATCC 6891, 48 h, time 2 day
Method in brief: (§3)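 Cultured in 7H9 with 0.2% glycerol, 10% OADC and 0.05% Tween-80. Inoculum diluted to ~5 × 10^5 CFU/mL and confirmed at 3–8 × 10^5 by plating on 7H10 agar. Growth read at 2 days, then 30 μg/mL resazurin added for one more day. Values averaged from at least two experiments.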

[5] = tested on: Mycobacteroides abscessus; assay: Antimycobacterial activity against Mycobacterium abscessus ATCC 19977 assessed as inhibition of bacterial growth measured after 2 days by resazurin dye based analysis; format: functional; conditions: ATCC 19977, 48 h, time 2 day; method in brief: as §3
[6] = tested on: Mycobacterium tuberculosis; assay: Antimycobacterial activity against Mycobacterium tuberculosis H37Ra assessed as inhibition of bacterial growth measured after 7 days by resazurin dye based analysis; format: functional; conditions: 168 h, time 7 day; method in brief: as §2
[7] = Antimycobacterial activity against Mycobacterium avium subsp. avium ATCC 25291 assessed as inhibition of bacterial growth measured after 7 days by resazurin dye based analysis; format: functional; conditions: ATCC 25291, 168 h, time 7 day; method in brief: as §2
Bacillus subtilis = assay: Antibacterial activity against Bacillus subtilis 168 assessed as reduction in bacterial growth by Mueller-Hinton broth based assay; format: functional; method in brief: as §1

CCCCCCNC(C(=O)N[C@@H]1Cc2c[nH]c3cc(ccc23)-c2cc3cc(c2O)Oc2ccc(cc2)C[C@H]2C(=O)N[C@@H](C(=O)O)c4ccc(O)c(c4)Oc4ccc(cc4)[C@@H](NC(=O)[C@@H]3NC(=O)[C@@H](c3ccc(O)cc3)NC1=O)C(=O)N2C)c1ccc(O)cc1 (stereo partly drawn)
MIC (Enterococcus faecium): 4 µg/mL (≈ 3.32 µM) | MIC (Enterococcus faecalis): 4 µg/mL (≈ 3.32 µM) | IC50 at 48 h [1]: > 256 µg/mL | IC50 at 1 h [2]: > 256 µg/mL

CN1C(=O)[C@@H]2NC(=O)[C@@H]3NC(=O)[C@@H](c4ccc(O)cc4)NC(=O)[C@H](NC(=O)C(NC(=O)CCCCCN)c4ccc(O)cc4)Cc4c[nH]c5cc(ccc45)-c4cc3cc(c4O)Oc3ccc(cc3)C[C@H]1C(=O)N[C@@H](C(=O)O)c1ccc(O)c(c1)Oc1ccc2cc1 (stereo partly drawn)
MIC (Staphylococcus aureus): 8 µg/mL (≈ 6.48 µM) | IC50 at 48 h [1]: > 256 µg/mL | IC50 at 1 h [2]: > 256 µg/mL

CN1C(=O)[C@@H](c2cc(Cl)c(O)c(Cl)c2)NC(=O)[C@@H]2NC(=O)[C@@H](c3cc(Cl)c(O)c(Cl)c3)NC(=O)[C@H](NC(=O)C(=O)c3cc(Cl)c(O)c(Cl)c3)Cc3c[nH]c4cc(ccc34)-c3cc2cc(c3O)Oc2ccc(cc2)C[C@H]1C(=O)N[C@@H](C(=O)O)c1ccc(O)cc1 [ISOCOMPLESTATIN]
MIC [3]: > 128 µg/mL | MIC [4]: > 128 µg/mL | MIC [5]: > 128 µg/mL | MIC [6]: > 64 µg/mL | MIC [7]: > 64 µg/mL

CN1C(=O)[C@@H]2NC(=O)[C@@H]3NC(=O)[C@@H](c4ccc(O)cc4)NC(=O)[C@H](NC(=O)C(Nc4ccc(Br)cc4)c4ccc(O)cc4)Cc4c[nH]c5cc(ccc45)-c4cc3cc(c4O)Oc3ccc(cc3)C[C@H]1C(=O)N[C@@H](C(=O)O)c1ccc(O)c(c1)Oc1ccc2cc1 (stereo partly drawn)
MIC (Staphylococcus aureus): 4 µg/mL (≈ 3.13 µM) | MIC [3]: > 128 µg/mL | MIC (Enterococcus faecium): 8 µg/mL (≈ 6.27 µM) | MIC (Enterococcus faecalis): 8 µg/mL (≈ 6.27 µM) | MIC (Bacillus subtilis): 2 µg/mL (≈ 1.57 µM)

CN1C(=O)[C@@H]2NC(=O)[C@@H]3NC(=O)[C@@H](c4ccc(O)cc4)NC(=O)[C@H](NC(=O)C(Nc4cc(C(F)(F)F)cc(C(F)(F)F)c4)c4ccc(O)cc4)Cc4c[nH]c5cc(ccc45)-c4cc3cc(c4O)Oc3ccc(cc3)C[C@H]1C(=O)N[C@@H](C(=O)O)c1ccc(O)c(c1)Oc1ccc2cc1 (stereo partly drawn)
MIC (Staphylococcus aureus): 8 µg/mL (≈ 6 µM) | MIC [3]: > 128 µg/mL | MIC (Enterococcus faecium): 8 µg/mL (≈ 6 µM) | MIC (Enterococcus faecalis): 8 µg/mL (≈ 6 µM) | MIC (Bacillus subtilis): 8 µg/mL (≈ 6 µM)

CN1C(=O)[C@@H]2NC(=O)[C@@H]3NC(=O)[C@@H](c4ccc(O)cc4)NC(=O)[C@H](NC(=O)C(N)c4ccc(O)cc4)Cc4c[nH]c5cc(ccc45)-c4cc3cc(c4O)Oc3ccc(cc3)C[C@H]1C(=O)N[C@@H](C(=O)NCCCN)c1ccc(O)c(c1)Oc1ccc2cc1 (stereo partly drawn)
MIC (Enterococcus faecium): 1 µg/mL (≈ 0.849 µM) | MIC (Enterococcus faecalis): 4 µg/mL (≈ 3.4 µM) | IC50 at 48 h [1]: > 256 µg/mL | IC50 at 1 h [2]: > 256 µg/mL

CN1C(=O)[C@@H]2NC(=O)[C@@H]3NC(=O)[C@@H](c4ccc(O)cc4)NC(=O)[C@H](NC(=O)C(Nc4cccc(-c5ccc(F)cc5)c4)c4ccc(O)cc4)Cc4c[nH]c5cc(ccc45)-c4cc3cc(c4O)Oc3ccc(cc3)C[C@H]1C(=O)N[C@@H](C(=O)O)c1ccc(O)c(c1)Oc1ccc2cc1 (stereo partly drawn)
MIC (Staphylococcus aureus): > 128 µg/mL | MIC [3]: > 128 µg/mL | MIC (Enterococcus faecium): 16 µg/mL (≈ 12.4 µM) | MIC (Enterococcus faecalis): 16 µg/mL (≈ 12.4 µM) | MIC (Bacillus subtilis): > 128 µg/mL

CN1C(=O)[C@@H]2NC(=O)[C@@H]3NC(=O)[C@@H](c4ccc(O)cc4)NC(=O)[C@H](NC(=O)Cc4ccc(O)cc4)Cc4c[nH]c5cc(ccc45)-c4cc3cc(c4O)Oc3ccc(cc3)C[C@H]1C(=O)N[C@@H](C(=O)NCCC[N+](C)(C)C)c1ccc(O)c(c1)Oc1ccc2cc1
MIC (Staphylococcus aureus): > 128 µg/mL | MIC [3]: 0.5 µg/mL | MIC (Enterococcus faecium): 4 µg/mL | MIC (Enterococcus faecalis): 16 µg/mL | MIC (Bacillus subtilis): 4 µg/mL | IC50 at 48 h [1]: > 256 µg/mL | IC50 at 1 h [2]: > 256 µg/mL

CN1C(=O)[C@@H]2NC(=O)[C@@H]3NC(=O)[C@@H](c4ccc(O)cc4)NC(=O)[C@H](NC(=O)C(Nc4ccc(B(O)O)cc4)c4ccc(O)cc4)Cc4c[nH]c5cc(ccc45)-c4cc3cc(c4O)Oc3ccc(cc3)C[C@H]1C(=O)N[C@@H](C(=O)O)c1ccc(O)c(c1)Oc1ccc2cc1 (stereo partly drawn)
MIC (Staphylococcus aureus): 8 µg/mL (≈ 6.45 µM) | MIC [3]: > 128 µg/mL | MIC (Enterococcus faecium): 8 µg/mL (≈ 6.45 µM) | MIC (Enterococcus faecalis): 8 µg/mL (≈ 6.45 µM) | MIC (Bacillus subtilis): 1 µg/mL (≈ 0.806 µM)

NNC(=O)c1ccncc1 [ISONIAZID]
MIC [3]: 4 µg/mL (≈ 29.2 µM) | MIC [4]: 4 µg/mL (≈ 29.2 µM) | MIC [5]: > 128 µg/mL | MIC [6]: 0.063 µg/mL (≈ 0.459 µM) | MIC [7]: > 128 µg/mL

CN1C(=O)[C@@H]2NC(=O)[C@@H]3NC(=O)[C@@H](c4ccc(O)cc4)NC(=O)[C@H](NC(=O)C(Nc4cc(F)cc(F)c4F)c4ccc(O)cc4)Cc4c[nH]c5cc(ccc45)-c4cc3cc(c4O)Oc3ccc(cc3)C[C@H]1C(=O)N[C@@H](C(=O)O)c1ccc(O)c(c1)Oc1ccc2cc1 (stereo partly drawn)
MIC (Staphylococcus aureus): 8 µg/mL (≈ 6.39 µM) | MIC [3]: > 128 µg/mL | MIC (Enterococcus faecium): 4 µg/mL (≈ 3.2 µM) | MIC (Enterococcus faecalis): 8 µg/mL (≈ 6.39 µM) | MIC (Bacillus subtilis): 4 µg/mL (≈ 3.2 µM)

CN1C(=O)[C@@H]2NC(=O)[C@@H]3NC(=O)[C@@H](c4ccc(O)cc4)NC(=O)[C@H](NC(=O)C(Nc4cc(O)cc(O)c4)c4ccc(O)cc4)Cc4c[nH]c5cc(ccc45)-c4cc3cc(c4O)Oc3ccc(cc3)C[C@H]1C(=O)N[C@@H](C(=O)O)c1ccc(O)c(c1)Oc1ccc2cc1 (stereo partly drawn)
MIC (Staphylococcus aureus): 4 µg/mL (≈ 3.25 µM) | MIC [3]: > 128 µg/mL | MIC (Enterococcus faecium): 16 µg/mL (≈ 13 µM) | MIC (Enterococcus faecalis): 4 µg/mL (≈ 3.25 µM) | MIC (Bacillus subtilis): 1 µg/mL (≈ 0.814 µM)

CN1C(=O)[C@@H]2NC(=O)[C@@H]3NC(=O)[C@@H](c4ccc(O)cc4)NC(=O)[C@H](NC(=O)C(Nc4cccc(O)c4)c4ccc(O)cc4)Cc4c[nH]c5cc(ccc45)-c4cc3cc(c4O)Oc3ccc(cc3)C[C@H]1C(=O)N[C@@H](C(=O)O)c1ccc(O)c(c1)Oc1ccc2cc1 (stereo partly drawn)
MIC (Staphylococcus aureus): 4 µg/mL (≈ 3.3 µM) | MIC [3]: > 128 µg/mL | MIC (Enterococcus faecium): 4 µg/mL (≈ 3.3 µM) | MIC (Enterococcus faecalis): 4 µg/mL (≈ 3.3 µM) | MIC (Bacillus subtilis): 0.5 µg/mL (≈ 0.412 µM)

CN1C(=O)[C@@H]2NC(=O)[C@@H]3NC(=O)[C@@H](c4ccc(O)cc4)NC(=O)[C@H](NC(=O)C(Nc4cc(Cl)cc(Cl)c4Cl)c4ccc(O)cc4)Cc4c[nH]c5cc(ccc45)-c4cc3cc(c4O)Oc3ccc(cc3)C[C@H]1C(=O)N[C@@H](C(=O)O)c1ccc(O)c(c1)Oc1ccc2cc1 (stereo partly drawn)
MIC (Staphylococcus aureus): 4 µg/mL (≈ 3.08 µM) | MIC [3]: > 128 µg/mL | MIC (Enterococcus faecium): 16 µg/mL (≈ 12.3 µM) | MIC (Enterococcus faecalis): 8 µg/mL (≈ 6.15 µM) | MIC (Bacillus subtilis): 4 µg/mL (≈ 3.08 µM)

CN1C(=O)[C@@H]2NC(=O)[C@@H]3NC(=O)[C@@H](c4ccc(O)cc4)NC(=O)[C@H](NC(=O)C(Nc4cccc(O)c4O)c4ccc(O)cc4)Cc4c[nH]c5cc(ccc45)-c4cc3cc(c4O)Oc3ccc(cc3)C[C@H]1C(=O)N[C@@H](C(=O)O)c1ccc(O)c(c1)Oc1ccc2cc1 (stereo partly drawn)
MIC (Staphylococcus aureus): 16 µg/mL (≈ 13 µM) | MIC [3]: > 128 µg/mL | MIC (Enterococcus faecium): 16 µg/mL (≈ 13 µM) | MIC (Enterococcus faecalis): 8 µg/mL (≈ 6.51 µM) | MIC (Bacillus subtilis): 4 µg/mL (≈ 3.25 µM)

CN(C)CCCNCCCNC(=O)[C@@H]1NC(=O)[C@@H]2Cc3ccc(cc3)Oc3cc4cc(c3O)-c3ccc5c(c[nH]c5c3)C[C@@H](NC(=O)Cc3ccc(O)cc3)C(=O)N[C@H](c3ccc(O)cc3)C(=O)N[C@H]4C(=O)N[C@@H](C(=O)N2C)c2ccc(cc2)Oc2cc1ccc2O
MIC (Staphylococcus aureus): > 128 µg/mL | MIC [3]: 1 µg/mL (≈ 0.802 µM) | MIC (Enterococcus faecium): 2 µg/mL (≈ 1.6 µM) | MIC (Enterococcus faecalis): 16 µg/mL (≈ 12.8 µM) | MIC (Bacillus subtilis): 8 µg/mL (≈ 6.41 µM)
